Shown are actives, neighbours in structure and some others; about 2.3% of the full set was active somewhere.
MC4R antag cAMP: blocks human MC4R cAMP signaling | MC4R-expressing cells, MTII-stimulated cAMP, LANCE TR-FRET | P32245 | 0.48% of 360,000 active | AID 540295 | inhibition, % at 6.5 µM;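 active means inhibition above its plate's cutoff, the mean of tested wells on that plate plus 3 SD, cut at about 29% in these data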
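Assay system: human MC4R-expressing U2OS cells; reagent: Melanotan II stimulation of cells; dosing: 6.5 µM single dose; timing: compound 30 min, challenge 1 h, detection 1 h; signal: TR-FRET cAMP assay; replicates: one well per compound, no replicates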
MC4R ag barr: human MC4R agonism via beta-arrestin; 0.98% of 360,000 active; U2OS MC4R beta-arrestin complementation, luminescence; percent of melanotan II response, DMSO zero; activation, % at 8.9 µM; AID 540308; P32245;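 active means activation above a per-plate cutoff, the mean activation of sample wells on that plate plus 3 SD, cut at about 8% in these data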
bovine MsrA act: activates bovine MsrA enzyme; 0.3% of 360,000 active; purified bovine MsrA, absorbance read-out; activation, % at 10.6 µM; in the data active means activation above about 7.5%
MsrA inh: inhibits bovine methionine sulfoxide reductase A; purified bovine MsrA, absorbance read-out; inhibition, % at 15.5 µM; 0.75% of 360,000 active; AID 651718; in the data active means inhibition above about 4.5%
MC4R barr ag: human MC4R beta-arrestin agonism confirmation; 31% of 2,400 active; activation, % at 8.9 µM; U2OS MC4R beta-arrestin recruitment, luminescence; scaled DMSO 0%, Melanotan II 100%; shares compounds with MC4R ag barr;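 active means mean activation across replicates above the hit cutoff set in the earlier primary screen, cut at about 8% in these data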
MOR DOR agonist: activates mu-delta opioid heterodimer, MC4R agonist counter-screen. U2OS PathHunter beta-arrestin, beta-gal luminescence; percent of deltorphin B response, DMSO zero. shares compounds with MC4R ag barr. AID 602194. 5.8% of 2,400 active. activation, % at 9.2 µM;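 active means mean activation across replicates exceeds the hit threshold derived in the earlier primary screen, cut at about 18% in these data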
Target sequence (P35372 whole entry, looked up): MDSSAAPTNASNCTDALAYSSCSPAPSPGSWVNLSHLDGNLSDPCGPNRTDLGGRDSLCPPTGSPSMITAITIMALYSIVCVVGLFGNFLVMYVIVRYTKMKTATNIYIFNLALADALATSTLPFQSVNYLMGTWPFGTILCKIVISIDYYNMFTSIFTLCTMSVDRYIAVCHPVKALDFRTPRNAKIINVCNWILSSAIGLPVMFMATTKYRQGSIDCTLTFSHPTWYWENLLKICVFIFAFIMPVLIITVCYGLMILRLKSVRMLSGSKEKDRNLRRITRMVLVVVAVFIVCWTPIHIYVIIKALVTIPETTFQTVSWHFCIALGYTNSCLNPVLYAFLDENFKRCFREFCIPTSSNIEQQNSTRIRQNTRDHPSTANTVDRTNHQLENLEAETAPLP
Target sequence (P41143 whole entry, looked up): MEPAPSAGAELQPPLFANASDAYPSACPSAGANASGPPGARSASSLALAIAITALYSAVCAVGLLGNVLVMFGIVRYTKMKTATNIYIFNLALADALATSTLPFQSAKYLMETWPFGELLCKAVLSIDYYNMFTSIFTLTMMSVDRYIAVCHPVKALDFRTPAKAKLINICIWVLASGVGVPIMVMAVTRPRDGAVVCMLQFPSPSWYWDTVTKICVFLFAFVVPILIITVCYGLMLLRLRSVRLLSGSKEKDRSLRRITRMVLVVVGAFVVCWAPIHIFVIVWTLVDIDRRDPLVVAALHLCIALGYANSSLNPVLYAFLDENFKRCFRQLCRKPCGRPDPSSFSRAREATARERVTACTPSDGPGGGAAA
Numbers stand for hits; 0 = inactive; - = no result given.

SMILES	MC4R antag cAMP	MC4R ag barr	bovine MsrA act	MsrA inh	MC4R barr ag	MOR DOR agonist
Cc1c(C(=O)Nc2nccs2)oc2c(Cl)cccc12	0	22	0	0	0	0
O=C(NCCc1ccccc1)C(c1ccc(F)cc1)N(C(=O)c1csnn1)C1CC1 (stereo not drawn)	0	0	0	0	-	-
CCCCc1ccc(NS(=O)(=O)c2cccs2)cc1	0	17	0	0	8.5	0
Cc1c(C(=O)NC2CCCc3ccccc32)oc2ccc(S(=O)(=O)N3CCCC3)cc12 (stereo not drawn)	0	14	0	0	0	0
CCCCCCCNC(=O)C1(CC2CC(c3ccc(Cl)cc3)=NO2)CCNCC1 (stereo not drawn)	0	9.7	0	0	24	0
C/C(=C\C=C(C#N)C#N)c1cc(C#N)c(N)o1	0	14	0	0	57	20
Cc1ccc(CC2C(=O)N(c3ccc(C)cc3)C(=O)C2C)cc1 (stereo not drawn)	0	0	0	0	-	-
CN(C)c1ccc(/C=N\Nc2nc(-c3ccccc3)cc(=O)[nH]2)cc1	0	27	0	0	0	0
COc1ccc(C)cc1N(C(=O)c1ccccc1)c1nc2ccccc2s1	0	0	0	0	-	-
CC(=O)Nc1ccc(C(=O)CSc2cc(C)c3cccc(C)c3n2)cc1	0	28	0	0	0	0
COCCn1c(=O)[nH]c2cc(C(=O)Nc3ccc(OC)c(Cl)c3)ccc2c1=O	0	0	0	-	-	-
Cc1cccc(S(=O)(=O)Nc2ccc(-c3nc4ccc(C)cc4s3)cc2)c1	0	16	0	0	0	0
O=C(CNC(=S)NC(=O)c1ccccc1Br)c1ccccc1	0	21	0	0	0	0
CN(C)N=Nc1nc[nH]c1C(N)=O	0	0	0	0	-	-
O=C(CNC(=O)c1ccc(Cl)cc1)OCn1nnc2ccccc2c1=O	0	0	0	0	-	-
O=C(Nc1cc(S(=O)(=O)N2CCCCCC2)ccc1OCC(F)(F)F)c1cnccn1	0	10	0	0	0	0
COc1ccccc1NC(=S)NC(=O)/C=C/c1cccs1	0	0	0	0	-	-
N#Cc1cc(-c2ccccc2)nnc1Oc1ccccc1	0	0	0	0	-	-
O=C(c1ccc(COc2ccc(Br)cc2)o1)N1N=C(C(F)F)CC1(O)C(F)F (stereo not drawn)	0	11.0	0	0	22.3	0
CNS(=O)(=O)c1cccc(C(=O)OCc2cc(C(C)=O)ccc2OC)c1	0	0	0	0	-	-
Cc1nnc(SCC(=O)N(C)c2c(N)n(Cc3ccccc3)c(=O)[nH]c2=O)n1Cc1ccccc1	0	0	0	0	-	-
COc1ccc(-c2cc(C(F)(F)F)nc(N3CCOCC3)n2)cc1OC	0	0	0	0	-	-
COc1ccc(CNc2nc(NCc3ccc(OC)cc3)c3[nH]cnc3n2)cc1	0	12	0	0	8.8	0
S=C(Nc1ccccc1)N1CCn2c1nc1ccccc12	0	24.5	0	0	0	-
CSc1nc2ccc(NC(=O)COc3ccccc3F)cc2s1	0	10.2	0	0	0	0
SMILES	MC4R antag cAMP	MC4R ag barr	bovine MsrA act	MsrA inh	MC4R barr ag	MOR DOR agonist
O=C(N/N=C/c1c[nH]c2ccccc12)C1CC1(c1ccccc1)c1ccccc1 (stereo not drawn)	0	19	0	0	16	0
O=C(NC1CCSc2ccccc21)c1ccc(C(F)(F)F)cc1 (stereo not drawn)	0	9.7	0	0	0	0
C=CCOc1cccc(CNCCCN2CCOCC2)c1	0	0	0	0	-	-
CCCCCC(=O)N1CCN(CCN=CC2=C(O)CC(c3ccco3)CC2=O)CC1 (stereo not drawn)	0	0	0	0	-	-
COc1ccccc1COCC(O)CNCC1(N2CCCCC2)CCCCC1 (stereo not drawn)	0	0	0	0	-	-
CCC(C)[C@@H](C(=O)Nc1ccc(OC)c(OC)c1)N1Cc2ccccc2C1=O (stereo partly drawn)	0	0	0	0	-	-
Cc1ccc(C(=O)OCC(=O)Nc2cc(C(C)(C)C)no2)c(C)c1	0	9.9	0	0	0	0
O=Cc1cn(CC(=O)N2CCCc3ccccc32)c2ccccc12	0	0	0	0	-	-
COc1cccc(-c2sc3ccccc3c2-c2ccc(OCCN3CCCC3)cc2)c1	0	11	0	0	46	0
Cc1cc(C)n(CC(=O)NCc2cc(-c3nn(C)c(=O)c4ccccc34)ccc2C)n1	0	0	0	0	-	-
Cc1cccc(NC(=O)c2sc3nc(-c4ccc(F)cc4)cn3c2C)n1	0	12	0	0	0	0
CN(C)CCN1C(=O)C(O)=C(C(=O)c2cc3ccccc3o2)C1c1cccc(Br)c1 (stereo not drawn)	0	0	0	0	-	-
CCCN(CCC)CCNC(=O)c1cc2c(-c3ccc(Cl)cc3)nn(C)c2s1	0	10.6	0	0	9.0	0
S=c1[nH]nc(COc2ccc(Cl)cc2)n1C1CCCCC1	0	10.6	0	0	0	0
O=C(CCCCCn1c(=S)[nH]c2ccc(N3CCOCC3)cc2c1=O)NCc1ccc(Cl)cc1	0	10	0	0	0	0
Cc1nc(NC(=O)c2ccco2)sc1-c1csc(Nc2ccc(Cl)cc2)n1	0	10.2	0	0	9.1	0
O=C(CCCCCn1c(=S)[nH]c2ccc(N3CCOCC3)cc2c1=O)NCc1ccc2c(c1)OCO2	0	13	0	0	0	0
CC(C)N1CCC(N2CCN(C3CCCCCC3)CC2CCO)CC1 (stereo not drawn)	0	0	0	0	-	-
Cc1ccc(C2CC(=O)NC(SCCC(C)C)=C2C#N)cc1 (stereo not drawn)	0	9.6	0	0	0	0
CCOC(=O)c1cc(NC(=O)c2ccc(Cl)cc2)c(=O)n2c1oc1ccc(Cl)cc12	0	0	0	0	-	-
O=C1CC(c2cccc(Cl)c2)CC(O)=C1C=NC1CCCC1 (stereo not drawn)	0	0	0	0	-	-
CC/C(=N/Nc1cccc(Cl)c1)c1cnnc(SC)n1	0	0	0	0	-	-
CC(=O)c1cccc(NC(=O)c2ccc([N+](=O)[O-])o2)c1	0	0	0	0	-	-
Cc1ccc(SCc2ccc(C(=O)Nc3cccc([N+](=O)[O-])c3C)cc2)cc1	0	23.0	0	0	0	0
CCOC(=O)C1(C)CCN1C(=O)COc1ccccc1 (stereo not drawn)	0	0	0	0	-	-
Cn1c(SCc2ccccc2)nc(C(F)(F)F)cc1=O	0	0	0	0	-	-
O=[n+]1cc(-c2ccccc2)n([O-])c2c1CCC2	0	0	0	0	-	-
Cc1ccc(C(=O)c2no[n+]([O-])c2C(=O)c2ccc(C)cc2)cc1	0	19	0	0	0	39
